Results on 25 compounds are retold here after ChEMBL document CHEMBL1138812, “Synthesis and antiviral evaluation of polyhalogenated imidazole nucleosides: dimensional analogues of 2,5,6-trichloro-1-(beta-D-ribofuranosyl)benzimidazole” (J Med Chem, 2004).

In one assay the test system is Human alphaherpesvirus 1. Briefly: Inhibitory activity against herpes simplex virus type-1 cultures was determined by ELISA assay. It counts as functional, organism-based. An outline of the steps: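 BSC-1 cells, 10000 per well in MEM(E) with 10% calf serum, incubated overnight at 37 °C. Drug added in quadruplicate with HSV-1 (KOS) at 100 pfu/well and incubated 3 days at 37 °C. Plates blocked, probed with HRP-conjugated rabbit anti-HSV-1 and developed with TMB; reaction stopped with H2SO4 and read at 450/570 nm. Percent absorbance reduction versus virus-only wells, IC50 by regression.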

In the next assay the test system is Human betaherpesvirus 5. Description: Concentration required to inhibit plaque formation in human cytomegalovirus cultures was determined. The format is functional, organism-based. An outline of the steps: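 HFF monolayers infected with about 100 pfu/cm² of HCMV Towne strain (plaque-purified P₀). After adsorption, compound (10 mg/mL DMSO stock, diluted in medium) added at four to eight concentrations in duplicate wells. After 7–10 days at 37 °C, cells fixed and stained with crystal violet and plaques counted microscopically. Percent plaque reduction versus drug-free wells, IC50 by regression against log concentration.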

Another assay concerns HFF. Description: Concentration required to inhibit stationary human HFF cell line growth was determined by microscopy examination. It counts as functional, cell-based. The method in brief:
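Toxicity judged by microscopic inspection of uninfected stationary HFF cells in the HCMV plaque assay, scored at the time plaques were counted. Results come from duplicate experiments. IC50 from linear regression of percent inhibition against log concentration.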

The next assay deals with KB. Description: Concentration required to inhibit KB cell line growth was determined by crystal violet staining method. The format is functional, cell-based. As to conditions: Homo sapiens. The method in brief:
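KB cells, 3000–5000 per well, incubated overnight at 37 °C, then compound added at six to eight concentrations in quadruplicate. Grown 48 h at 37 °C under CO2 (two population doublings), fixed in 95% ethanol, stained with 0.1% crystal violet, dye eluted with acidified ethanol, absorbance 570 nm. IC50 taken from linear regression of percent inhibition against log concentration.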

For the compound `OCC1OC(n2c(Br)nc(Cl)c2Cl)[C@@H](O)C1O` (some centres not stated), the IC50 in the assay on Human alphaherpesvirus 1, with Human betaherpesvirus 5, with HFF and in the assay with KB was above 100 µM each time.

With `OCCOCn1c(Cl)nc(Cl)c1Cl`, the 50% inhibitory concentration (IC50) with Human alphaherpesvirus 1 was 35 µM; with Human betaherpesvirus 5 it was above 100 µM; in the assay on HFF, 45 µM; with KB, 25 µM.

As for `OCCOCn1c(Br)nc(Cl)c1Cl`, the concentration for half-maximal inhibition (IC50) in the assay on Human alphaherpesvirus 1, with Human betaherpesvirus 5, in the assay on HFF and with KB was above 100 µM throughout.

Take `OCC(CO)OCn1c(Cl)nc(Cl)c1Cl`: the IC50 in the assay with Human alphaherpesvirus 1 is 30 µM; in the assay on Human betaherpesvirus 5 it was above 100 µM; in the assay with HFF, above 100 µM; in the assay with KB, 25 µM.

Regarding `OCC1OC(n2c(Br)nc(Br)c2Br)[C@@H](O)C1O` (some centres not stated), the IC50 is above 100 µM in the assay with Human alphaherpesvirus 1, 32 µM in the assay on Human betaherpesvirus 5, above 100 µM with HFF and 90 µM in the assay on KB.

On to `OCCOCn1c(Br)nc(Br)c1Br`, for which the IC50 with Human alphaherpesvirus 1, with Human betaherpesvirus 5, in the assay with HFF and in the assay on KB was above 100 µM each time.

With `Clc1nc(Cl)c(Cl)[nH]1`, the results for the concentration for half-maximal inhibition (IC50) with Human betaherpesvirus 5 and with HFF were 30 µM and 75 µM, respectively.

Take `OC[C@H]1O[C@@H](n2c(Br)nc(Cl)c2Cl)[C@H](O)[C@@H]1O`: the IC50 in the assay with Human alphaherpesvirus 1, in the assay on Human betaherpesvirus 5, in the assay on HFF and with KB was above 100 µM in each case.

Consider `OC[C@H]1O[C@@H](n2c(Br)nc(Br)c2Br)[C@H](O)[C@@H]1O`, for which the IC50 in the assay on Human alphaherpesvirus 1 stood at 60 µM; in the assay on Human betaherpesvirus 5, 30 µM; with HFF, 100 µM; in the assay on KB, 65 µM.

Regarding `OC[C@H]1O[C@@H](n2c(Cl)nc(Cl)c2Cl)[C@H](O)[C@@H]1O`, the IC50 in the assay on Human alphaherpesvirus 1, in the assay on Human betaherpesvirus 5, with HFF and in the assay with KB was above 100 µM each time.

For the compound `OC[C@H]1O[C@@H](n2c(Cl)nc(Cl)c2Cl)[C@H](O)[C@H]1O`, the 50% inhibitory concentration (IC50) in the assay on Human alphaherpesvirus 1 was 50 µM; in the assay on Human betaherpesvirus 5, above 100 µM; in the assay on HFF, above 100 µM; in the assay with KB, above 100 µM.

Consider `OC[C@H]1O[C@@H](n2c(Br)nc(Cl)c2Cl)[C@H](O)[C@H]1O`, for which the IC50 in the assay with Human alphaherpesvirus 1, with Human betaherpesvirus 5, in the assay on HFF and with KB was above 100 µM in each case.

As for `OC[C@H]1O[C@@H](n2c(Br)nc(Br)c2Br)[C@H](O)[C@H]1O`, the IC50 in the assay on Human alphaherpesvirus 1, with Human betaherpesvirus 5, in the assay on HFF and in the assay on KB was above 100 µM in each case.

On to `OC[C@H]1O[C@@H](n2cnc3cc(Cl)c(Cl)cc32)[C@@H](O)[C@H]1O`, for which the half-maximal inhibitory concentration (IC50) stood at 30 µM in the assay on Human alphaherpesvirus 1, 42 µM in the assay on Human betaherpesvirus 5, 24 µM in the assay with HFF and 36 µM in the assay with KB.

For the compound `OCC(CO)OCn1c(Br)nc(Cl)c1Cl`, the IC50 in the assay on Human alphaherpesvirus 1, with Human betaherpesvirus 5, in the assay with HFF and with KB was above 100 µM each time.

As to `Clc1nc(Br)[nH]c1Cl`, the IC50 is 41 µM with Human betaherpesvirus 5 and above 100 µM in the assay with HFF.

With `OCC(CO)OCn1c(Br)nc(Br)c1Br`, the half-maximal inhibitory concentration (IC50) in the assay with Human alphaherpesvirus 1, in the assay on Human betaherpesvirus 5, in the assay on HFF and with KB was above 100 µM in each case.

Turning to `Brc1nc(Br)c(Br)[nH]1`, the IC50 in the assay on Human betaherpesvirus 5 was determined as 37 µM; in the assay with HFF it was 75 µM.

Take `OC[C@H]1O[C@@H](n2c(Br)nc3cc(Cl)c(Cl)cc32)[C@H](O)[C@@H]1O`: the IC50 with Human betaherpesvirus 5 is 0.7 µM; in the assay on KB, above 100 µM.

`OC[C@H]1O[C@@H](n2c(Cl)nc3cc(Cl)c(Cl)cc32)[C@H](O)[C@@H]1O`: in the assay on KB, the IC50 is above 100 µM.

As to `OC[C@H]1OC(n2cnc(Br)c2Br)[C@H](O)[C@@H]1O` (some centres not stated), the IC50 with Human alphaherpesvirus 1, with Human betaherpesvirus 5, with HFF and with KB was above 100 µM throughout.

Take `OC[C@H]1OC(n2c(Cl)nc3cc4cc(Cl)c(Cl)cc4nc32)[C@H](O)[C@@H]1O` (some centres not stated): the values for the half-inhibitory concentration (IC50) in the assay with Human alphaherpesvirus 1 and with Human betaherpesvirus 5 were 90 µM and 18 µM, respectively.

On to `OC[C@H]1OC(n2cnc(Cl)c2Cl)[C@H](O)[C@@H]1O` (some centres not stated), for which the IC50 with Human alphaherpesvirus 1, with Human betaherpesvirus 5, in the assay on HFF and in the assay on KB was above 100 µM in each case.

With `OC[C@H]1OC(n2c(Cl)nc3cc4cc(Cl)c(Cl)cc4cc32)[C@H](O)[C@@H]1O` (some centres not stated), half-maximal inhibition with Human betaherpesvirus 5 (IC50) was put at 2 µM.

For `OC[C@H]1OC(n2c(Cl)nc3nc4cc(Cl)c(Cl)cc4cc32)[C@H](O)[C@@H]1O` (some centres not stated), the figures for the IC50 in the assay on Human alphaherpesvirus 1 and in the assay on Human betaherpesvirus 5 were 70 µM and 2 µM, respectively.
